Bioassay records as filed in PubChem.
An excerpt weighted towards active compounds, which were near 2.1% of everything screened.
MLL AF4-AF9 inh: MLL-AF4/AF9 protein interaction inhibition. 350,000 tested, 0.47% active. P42568. AlphaScreen, biotin-AF4 peptide binding to FLAG-AF9. inhibition, % at 10 µM;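 active = every replicate reaching a set inhibition limit, whatever the replicate mean, cut at about 25% in these data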;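 also: 0% = plate neutral control median and 100% = total signal loss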
Target sequence (P42568 whole entry, looked up): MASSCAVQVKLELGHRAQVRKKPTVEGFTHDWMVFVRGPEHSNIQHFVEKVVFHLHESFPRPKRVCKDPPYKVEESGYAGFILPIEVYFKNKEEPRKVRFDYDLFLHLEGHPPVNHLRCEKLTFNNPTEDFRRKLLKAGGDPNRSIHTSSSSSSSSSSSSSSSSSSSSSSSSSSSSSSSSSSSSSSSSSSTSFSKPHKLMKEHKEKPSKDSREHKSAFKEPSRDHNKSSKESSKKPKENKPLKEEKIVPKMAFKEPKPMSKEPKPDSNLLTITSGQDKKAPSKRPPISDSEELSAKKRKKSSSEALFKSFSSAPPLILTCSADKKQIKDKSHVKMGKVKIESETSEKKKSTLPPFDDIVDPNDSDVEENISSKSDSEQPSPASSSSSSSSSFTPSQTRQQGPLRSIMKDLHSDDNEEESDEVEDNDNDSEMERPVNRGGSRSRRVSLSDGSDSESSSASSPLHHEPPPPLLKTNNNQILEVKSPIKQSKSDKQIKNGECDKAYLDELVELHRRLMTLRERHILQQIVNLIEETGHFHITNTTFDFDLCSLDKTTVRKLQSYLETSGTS
XiGFP reactiv: X-chromosome reactivation activator; 360,000 tested, 0.055% active; XiGFP mouse fibroblasts, % GFP-positive cells imaging, 3 d; cells co-treated with 5-aza-dC sensitizer; scaled so ellipticine positive control = 100%; activation, % at 7.58 µM;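 active = mean normalized replicate activation at least 10% and every replicate at or above 10%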;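 also: 0% = median of on-plate neutral control wells and 100% = ellipticine 6 µM median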
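Material: XiGFP fibroblasts, SV40-immortalized; Buffer or medium: DMEM containing 5-aza-dC; Compound dosing: single point; Times: 3 days compound exposure.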
EWS-Fli inh: inhibitors of EWS/Fli oncoprotein transcriptional activity | inhibition, % at 12.6 µM | A673 NR0B1-luciferase reporter, viability-normalised | AID 651661 | 350,000 tested, 0.67% active;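 active = mean inhibition of at least 50% after viability correction, with every replicate also passing that limit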;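 also: firefly luciferase signal divided by Alamar Blue viability fluorescence both relative to DMSO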
PAX8 inh HTS: PAX8 transcriptional activity inhibition; 360,000 tested, 1.2% active; RMG-I TPO-luciferase reporter, SteadyGlo, 24 h; inhibition, % at 12.6 µM;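 active = mean replicate inhibition at least 60% with every replicate also reaching 60%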;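 also: luciferase light reporting Pax8 driven TPO promoter activity; plate controls were median of neutral control wells for no effect and mitoxantrone controls for full effect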
GSIS activator: GLuc luminescence reporter in INS-1E cells, primary screen for activators of glucose-dependent secretion of insulin; 370,000 tested, 0.61% active; AID 743287; INS-1E GLuc reporter insulin secretion, 2-3 h; activation, % at 16.6 µM;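 active = lowest replicate activation of at least 40%, so every replicate reaches that level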;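 also: 0% = median of neutral control wells and 100% = median of IBMX positive control wells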
PGC1a acetyl inh: lowers PGC1a acetylation signal in U2OS cells; 350,000 tested, 0.17% active; AID 651687; AlphaScreen anti-acetyl-lysine; with virally co-expressed GCN5 acetyltransferase; inhibition, % at 15.6 µM;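 active = every replicate shows inhibition of at least 40%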;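 also: 0% = neutral control wells and 100% = positive control wells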
* marks the source's active call; other numbers are inactive results; · = no result shown; ! = a repeat was not active.

SMILES	MLL AF4-AF9 inh	XiGFP reactiv	EWS-Fli inh	PAX8 inh HTS	GSIS activator	PGC1a acetyl inh
COc1ccc2c3c([nH]c2c1)[C@H](CO)N(C(=O)c1ccc(F)cc1)CC31CN(C)C1	3	0	0	·	9	2
COCCNc1nnc(Cc2ccc(Cl)cc2)c(=O)[nH]1	-20	0	0	-12	-3	1
CCN1/C(=C/c2ccc3cc(C)ccc3[n+]2CC)Sc2cc(C)ccc21	19	102*	59*	89*	-46	·
C[C@@H]1CN([C@H](C)CO)C(=O)c2c(c3ccccc3n2C)-c2ccccc2CO[C@@H]1CN(C)CC1CCCCC1	11	0	7	-13	15	-3
C[C@@H]1CN([C@H](C)CO)C(=O)c2cc(NC(=O)Nc3ccccc3)ccc2O[C@@H](C)CCCCO[C@@H]1CN(C)C(=O)Cc1ccccc1	1	0	-13	-3	-21	-3
CCN1[C@H](C(=O)N2CCc3ccccc3C2)[C@@H](CO)[C@@H]2Cn3c(cccc3=O)[C@@H]21	1	0	3	6	7	-1
CNc1nc(SCc2ccccc2)nc(N2CCOCC2)n1	·	·	·	·	50*	16
C[C@H]1CN([C@@H](C)CO)S(=O)(=O)c2ccc(/C=C/c3ccccc3)cc2O[C@@H]1CN(C)Cc1cccnc1	14	·	20	86*	·	16
COc1ccc(C)cc1N1C(=N)/C(=C2/Nc3ccccc3S2)C(c2ccccc2)C1=O (centres undefined)	12	0	66*	13	·	1
C[C@H]1CN([C@@H](C)CO)C(=O)c2cc(NS(=O)(=O)c3cccs3)ccc2O[C@H]1CN(C)C(=O)Nc1cccc2ccccc12	-1	-1	1	·	5	2
O=C(Nc1ccc2oc(-c3ccncc3)nc2c1)c1ccc([N+](=O)[O-])o1	1	0	62*	32	4	·
COc1ccc2c(c1OC)CN1CCc3cc4c(cc3[C@@H]1[C@@H]2O)OCO4	·	·	·	·	·	-5
Cn1c(=O)[nH]c(=O)c2c1nc(N1CCCCCC1)n2CC(N)=O	·	·	·	·	0	·
CCC(C)N1C(=O)S/C(=C/c2ccc(N3CCOCC3)cc2C)C1=O (centres undefined)	26*	0	-1	-56	9	·
CN1CCN(/N=C/c2c3ccccc3c(Cl)c3ccccc23)CC1	25*	0	-13	-26	9	-5
Cc1ccc2c(c1)[C@H]1[C@H](CO2)[C@H](c2ccccc2)[C@]2(C)C(=O)Nc3cc(Cl)ccc3C(=O)N12	·	·	·	·	·	16
Cc1noc(C)c1S(=O)(=O)Nc1ccc2c(c1)C(=O)N([C@H](C)CO)C[C@@H](C)[C@H](CN(C)Cc1ccc(Cl)c(Cl)c1)OCCCC[C@@H](C)O2	3	0	22	75*	-16	-5
CC1(C)CCCC(C)(C)N1CC(O)COCCOc1ccc(Br)cc1 (centres undefined)	·	0	·	4	51*	·
Cc1cc(N2CCN(C)CC2)ccc1NC(=O)c1c2c(nc3ccccc13)CCN(Cc1ccccc1)C2	·	·	·	·	·	69*
O=c1oc2cc(O)ccc2cc1-c1nc2c(s1)CCc1ccccc1-2	·	95*	·	3	-33	·
COc1ccccc1C#Cc1cnc2c(c1)C(=O)N([C@@H](C)CO)C[C@@H](C)[C@@H](CN(C)C(=O)c1ccc3c(c1)OCO3)O2	1	-1	-21	7	-23	11
COc1ccccc1NCCC(=O)O	2	0	-9	0	20	2
O=C(c1cc(-c2cccs2)on1)N1CCN(C(c2ccccc2)c2ccccc2)CC1	·	·	·	99*	·	-15
C[C@@H]1CN([C@H](C)CO)C(=O)c2cc(NS(=O)(=O)c3ccccc3)ccc2O[C@@H](C)CCCCO[C@@H]1CN(C)S(=O)(=O)c1ccc(Cl)cc1	-10	0	0	52	-27	-1
O=C(C1CCCCC1)N1C[C@@H]2[C@H](c3ccccc31)[C@H](CO)N2C(=O)c1ccccc1F	0	0	-4	-20	0	-3
SMILES	MLL AF4-AF9 inh	XiGFP reactiv	EWS-Fli inh	PAX8 inh HTS	GSIS activator	PGC1a acetyl inh
C=C/C=C/[C@@H]1C(=C)CN2[C@H]1[C@H](Cc1ccccc1)OC(=O)[C@@H]2Cc1ccccc1	-5	·	3	-4	·	-57
COc1ccc(CN2[C@@H](CO)[C@@H]3c4ccccc4N(C(=O)Nc4ccc(F)cc4)C[C@@H]32)cc1	-1	0	-4	-4	-17	10
Cc1ccccc1N=Nc1ccc(O)c2ncccc12	2	2	-8	18	·	10
CCCNc1c(NS(=O)(=O)c2cccc(C#N)c2)c(=O)oc2ccccc12	8	0	-12	0	56*	-10
COc1ccc2oc(-c3ccc(NC(=O)c4ccc(N5CCOCC5)c([N+](=O)[O-])c4)cc3)nc2c1	·	·	·	·	109*	-4
NC(=O)c1cccc(-c2noc(-c3ccccc3F)n2)c1	-4	0	87*	-1	0	14
O=C(C[C@H]1CC[C@H]2[C@@H](COC[C@@H](O)CN2S(=O)(=O)c2ccc(Cl)cc2)O1)NCc1ccc(Cl)c(Cl)c1	-2	0	4	20	-27	7
Cc1ccc(C(=O)Nc2nc3ccccc3[nH]2)cc1	3	0	78*	81*	8	3
CCSc1nc2[nH]ncc2c(=O)[nH]1	·	0	·	7	28	·
O=C(CCNS(=O)(=O)c1ccccc1F)N1CCN(C(c2ccccc2)c2ccccc2)CC1	0	0	3	42	-13	-4
Cc1ccc(S(=O)(=O)NNC(=O)c2cccc(O)c2)cc1	48*	0	-3	-22	8	-26
COc1cc2c(c(OC)c1OC)-c1ccc(OC)c(=O)cc1[C@@H](N(C)CC#CCO)CC2	1	1	54*	77*	-8	·
O=C(NCC[C@H]1CC[C@H](NS(=O)(=O)c2ccc(Cl)cc2)[C@@H](CO)O1)Nc1ccc(F)cc1	27*	0	-15	-3	-8	-14
CCC(=O)N(C)C[C@H]1Oc2ncc(-c3ccc(C(=O)N(C)C)cc3)cc2C(=O)N([C@@H](C)CO)C[C@H]1C	-3	0	-6	·	35	-5
C[C@@H]1CN([C@H](C)CO)C(=O)c2cc(NS(C)(=O)=O)ccc2O[C@@H](C)CCCCO[C@H]1CN(C)S(=O)(=O)c1cccs1	-11	0	2	19	-10	6
CCc1ccc(/C=C2\SC(=S)N(CCCC(=O)Nc3nccs3)C2=O)cc1	·	0	·	14	121*	-4
Cc1ccccc1NC(=O)CN1C(=O)S/C(=C/c2cccnc2)C1=O	-5	0	-1	-3	40*	-3
COC(=O)c1ccc(N2CCN(C)CC2)c(NC(=O)c2sc3ccccc3c2Cl)c1	26*	0	23	7	3	9
